Data set [1] can be described thus: Compound was tested for its half life period at pH 1.2 using HCl/NaCl buffer. The class given is ADME. The method in brief:
(§1)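 Compound incubated in buffer (HCl/NaCl at pH 1.2; sodium phosphate at pH 6.0, 7.4, 8.0), sampled and analysed by C18 reversed-phase HPLC. Gradient: 10 min 100% 0.1% phosphoric acid, 25 min linear to 45% of 80% MeCN/0.1% phosphoric acid, then 4 min isocratic, at 1 mL/min. UV detection at 245 nm. Half-life derived from remaining parent compound.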

For another data set, the system named is Rattus norvegicus. Nature of the data set: Total amount of Ganciclovir recovered in the urine over a 48 hr period after an oral dose of 0.1 mmol/kg to male SD rat. The class given is functional. A digest of the protocol: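 Single oral dose of 0.1 mmol/kg given to two male Sprague-Dawley rats (200-250 g). Urine collected for 48 h in metabolic cages, and total ganciclovir measured by C18 reversed-phase HPLC.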

Data set [2] can be described thus: Compound was tested for its half life period at pH 6.0 using Sodium phosphate buffer. The class given is ADME. The method in brief:
as §1

Data set [3] in a line: Compound was tested for its half life period at pH 8.0 using Sodium phosphate buffer. Type of data set: ADME. A digest of the protocol:
as §1

The next data set concerns HEL 299. In words: In vitro cytotoxicity of the compound (Concentration required to reduce OD value by 50%) in human embryonic lung fibroblast(HEL 299) cells determined by MTT assay. The class given is functional. The method in brief: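 HEL 299 cells seeded at 1 × 10^4 cells/well in EMEM and grown 24 h, then exposed to compound at various concentrations for 4 days at 37 °C, 5% CO2. MTT added for 4 h, formazan dissolved in DMSO, OD read at 540 nm. CC50 from probit dose-response; quadruplicate, repeated twice.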

The next data set deals with Human betaherpesvirus 5. Nature of the data set: In vitro antiviral (HCMV-AD169) activity of the compound (Concentration required to reduce 50% of the plaques) determined by plaque reduction assay. The class given is functional, cell-based. Particulars: Human betaherpesvirus 5, AD169, HEL 299. A digest of the protocol: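 Confluent cells infected with about 50 PFU HCMV AD-169 per well, 1 h adsorption at 37 °C, 5% CO2. Inoculum replaced with EMEM containing 2% FBS, 1% methyl cellulose and compound at various concentrations. After 10 days, plaques fixed in methanol, stained with crystal violet and counted. EC50 from probit dose-response; quadruplicate, repeated twice.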
(In general: In a plaque reduction assay, fewer plaques than in the control indicate reduced infectivity or spread.)

The nature of data set [4]: Compound was tested for its half life period at pH 7.4 using Sodium phosphate buffer. The class given is ADME. A digest of the protocol:
as §1

Data set [5] can be described thus: Compound was tested for solubility in water at 25 degree C. Particulars: read-out: S. The class given is ADME. A digest of the protocol: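 Saturated aqueous solution of compound; UV absorbance at 245 nm compared against a standard curve to give solubility.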

Converted amounts (≈) assume the structure as drawn.

For `CC(C)C(=O)OCC(COC(=O)C(C)C)OCn1cnc2c(F)nc(N)nc21`, the half-life in data set [1] was 1.23 h; in data set [2] it was 29 days; in data set [3] it was 120 h; in data set [4], 168 h. Besides, the “Ganciclovir recovered in urine over 48 h (% of dose)” value (shortened to “Ganciclovir recovered … (% of dose)”) in the data set on Rattus norvegicus was 42%. The compound also gave a 50% cytotoxic concentration (CC50) in the data set on HEL 299 of more than 100 µM. This compound registered an EC50 with Human betaherpesvirus 5 of more than 100 µM. The solubility in data set [5] was found to be 400 µg/mL (≈ 1.01 mM).

`CCCC(=O)OCC(CO)OCn1cnc2c(F)nc(N)nc21` (configuration not stated): the half-life in data set [1] was 1.15 h; in data set [2], 51 days; in data set [3] it was 288 h; in data set [4] it was 504 h. In addition, the “Ganciclovir recovered … (% of dose)” value in the data set on Rattus norvegicus stood at 41%. In the data set on HEL 299, this compound registered a CC50 of more than 100 µM. Moreover, in the data set on Human betaherpesvirus 5, the EC50 is more than 100 µM. Also, the solubility in data set [5] is 19400 µg/mL (≈ 59.3 mM).

As to `CC(=O)OCC(COC(C)=O)OCn1cnc2c(F)nc(N)nc21`, the half-life in data set [1] was 1.03 h; in data set [2], 30 days; in data set [3], 72 h; in data set [4] it was 192 h. Further, the “Ganciclovir recovered … (% of dose)” value with Rattus norvegicus came to 41%. The compound further displayed a half-maximal cytotoxic concentration (CC50) in the data set with HEL 299 of more than 100 µM. The EC50 with Human betaherpesvirus 5 is more than 100 µM. Also, in data set [5], the solubility came to 4200 µg/mL (≈ 12.3 mM).

Turning to `CC(=O)OCC(CO)OCn1cnc2c(F)nc(N)nc21` (configuration not stated), the half-life in data set [1] is 1.02 h; in data set [2], 56 days; in data set [3], 168 h; in data set [4] it was 336 h. Further, the “Ganciclovir recovered … (% of dose)” value in the data set on Rattus norvegicus is 29%. Moreover, in the data set on HEL 299, the 50% cytotoxic concentration (CC50) is more than 100 µM. In the data set on Human betaherpesvirus 5, the EC50 was more than 100 µM. Also, the solubility in data set [5] stood at 44400 µg/mL (≈ 148 mM).

Consider `CCCC(=O)OCC(COC(=O)CCC)OCn1cnc2c(F)nc(N)nc21`, for which the half-life in data set [1] is 1.08 h; in data set [2], 39 days; in data set [3], 96 h; in data set [4], 264 h. For the same compound, the “Ganciclovir recovered … (% of dose)” value in the data set with Rattus norvegicus is recorded as 35%. In the data set on HEL 299, this compound yielded a cytotoxic concentration (CC50) of more than 100 µM. The half-maximal effective concentration (EC50) with Human betaherpesvirus 5 was more than 100 µM. Further, in data set [5], the solubility turned out to be 600 µg/mL (≈ 1.51 mM).

For the compound `Nc1nc(F)c2ncn(COC(CO)CO)c2n1`, the half-life in data set [1] was 1.03 h; in data set [2] it was 107 days; in data set [3], 720 h; in data set [4] it was 1660 h. In addition, the “Ganciclovir recovered … (% of dose)” value in the data set with Rattus norvegicus is recorded as 8%. The half-maximal cytotoxic concentration (CC50) in the data set on HEL 299 is more than 100 µM. In the data set on Human betaherpesvirus 5, this compound gave a 50% effective concentration (EC50) of more than 100 µM. In addition, the solubility in data set [5] came out at 11300 µg/mL (≈ 43.9 mM).

Regarding `CCC(=O)OCC(COC(=O)CC)OCn1cnc2c(F)nc(N)nc21`, the half-life in data set [1] is 1.38 h; in data set [2], 35 days; in data set [3] it was 48 h; in data set [4], 168 h. For the same compound, the “Ganciclovir recovered … (% of dose)” value in the data set on Rattus norvegicus stood at 35%. Further, the CC50 in the data set with HEL 299 was more than 100 µM. The same compound displayed an EC50 in the data set on Human betaherpesvirus 5 of more than 100 µM. Also, the solubility in data set [5] was found to be 700 µg/mL (≈ 1.9 mM).

As to `CCC(=O)OCC(CO)OCn1cnc2c(F)nc(N)nc21` (configuration not stated), the half-life in data set [1] is 1 h; in data set [2], 37 days; in data set [3], 168 h; in data set [4] it was 408 h. In the data set with Rattus norvegicus, this compound came in with a Dose of 39%. The same compound returned a CC50 in the data set with HEL 299 of more than 100 µM. In the data set on Human betaherpesvirus 5, this compound displayed a concentration for a half-maximal effect (EC50) of more than 100 µM. In addition, the solubility in data set [5] came out at 19000 µg/mL (≈ 60.6 mM).

Turning to `CC(C)C(=O)OCC(CO)OCn1cnc2c(F)nc(N)nc21` (configuration not stated), the half-life is 1.08 h in data set [1], 56 days in data set [2], 336 h in data set [3] and 768 h in data set [4]. The “Ganciclovir recovered … (% of dose)” value with Rattus norvegicus came to 45%. The CC50 with HEL 299 was more than 100 µM. For the same compound, in the data set on Human betaherpesvirus 5, the EC50 is more than 100 µM. In addition, in data set [5], the solubility was determined as 5700 µg/mL (≈ 17.4 mM).

On to `Nc1nc2c(ncn2COC(CO)CO)c(=O)[nH]1` [GANCICLOVIR], for which the “Ganciclovir recovered … (% of dose)” value in the data set with Rattus norvegicus is reported as 3%. Besides, in the data set on HEL 299, the half-maximal cytotoxic concentration (CC50) is more than 100 µM. The compound also displayed a half-maximal effective concentration (EC50) in the data set on Human betaherpesvirus 5 of 0.63 µM. Further, the solubility in data set [5] worked out at 4300 µg/mL (≈ 16.8 mM).

With `CC(C)OCC(COC(C)C)OCn1cnc2cnc(N)nc21` [ROCICLOVIR], in the data set with Rattus norvegicus, the “Ganciclovir recovered … (% of dose)” value is 14%.

The term half-life denotes the time in which the quantity being followed falls by half. For orientation: CC50 means the concentration that lowers cell viability or growth by half. Low readings indicate greater toxicity to the cells, high ones lower toxicity to the cells. As a reminder, the EC50 is the concentration needed to bring the measured effect to its halfway point.

For the origin of these results see ChEMBL document CHEMBL1132422, “Synthesis and evaluation of 2-amino-9-(1, 3-dihydroxy-2-propoxymethyl)- 6-fluoropurine mono- and diesters as potential prodrugs of ganciclovir” (J Med Chem, 1999).
